Source: ChEMBL document CHEMBL1150828, “Antimalarial, cytotoxic, and antifungal alkaloids from Duguetia hadrantha” (J Nat Prod, 2001)
Values after ≈ are worked out from the molar mass of the structure shown. Active and inactive are the calls of the source. The rule behind the calls is not given here.

Legend:
Plasmodium falciparum [1] = experiment: Antimalarial activity after 48 hrs against chloroquine-resistant Plasmodium falciparum W2 as LDH activity by Makler method; assay type: functional, organism-based; details: W2, 48 h
Procedure, shortened: (§1)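 Parasite lactate dehydrogenase (pLDH) assay adapted from Makler, run in 96-well microplates on two P. falciparum clones, W-2 and D-6 (D-6 chloroquine-sensitive). Chloroquine and artemisinin were positive controls, with DMSO as the vehicle control.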

[2] = Selectivity index, ratio of IC50 of african green monkey (Cercopithecus aethiops) Vero cells to IC50 for chloroquine-resistant Plasmodium falciparum W2; assay type: toxicity, cell-based; details: read-out: Ratio IC50
Plasmodium falciparum [3] = experiment: Antimalarial activity after 48 hrs against chloroquine-sensitive Plasmodium falciparum D6 as LDH activity by Makler method; assay type: functional, organism-based; details: D6, 48 h; procedure, shortened: as §1
[4] = Selectivity index, ratio of IC50 of african green monkey (Cercopithecus aethiops) Vero cells to IC50 for chloroquine-sensitive Plasmodium falciparum D6; assay type: toxicity, cell-based; details: read-out: Ratio IC50
SK-MEL = experiment: Cytotoxicity against human SK-MEL cells after 2 to 7 days by neutral red assay; assay type: functional, cell-based
KB = experiment: Cytotoxicity against human KB cells after 2 to 7 days by neutral red assay; assay type: functional, cell-based
BT-549 = experiment: Cytotoxicity against human BT549 cells after 2 to 7 days by neutral red assay; assay type: functional, cell-based
SK-OV-3 = experiment: Cytotoxicity against human SKOV3 cells after 2 to 7 days by neutral red assay; assay type: functional, cell-based
Candida albicans [5] = experiment: Antifungal activity against Candida albicans B311 after 48 hrs by modified well microplate assay; assay type: functional, organism-based; details: B311, 48 h
Procedure, shortened: (§2)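 ATCC strains (C. albicans B311 #90028, C. neoformans #90113, S. aureus #6535, MRSA #33591) were tested in a modified 96-well microplate protocol. […] Amphotericin B and rifampin served as positive controls and DMSO as the negative control.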

Cryptococcus neoformans [6] = experiment: Antifungal activity against Cryptococcus neoformans ATCC 90113 after 48 hrs by modified well microplate assay; assay type: functional, organism-based; procedure, shortened: as §2
Staphylococcus aureus [7] = experiment: Antibacterial activity against Staphylococcus aureus ATCC 6535 after 48 hrs by modified well microplate assay; assay type: functional, organism-based; procedure, shortened: as §2
Staphylococcus aureus [8] = experiment: Antibacterial activity against methicillin-resistant Staphylococcus aureus ATCC 33591 after 48 hrs by modified well microplate assay; assay type: functional, organism-based; procedure, shortened: as §2
Plasmodium falciparum [9] = experiment: Antimalarial activity against chloroquine-resistant Plasmodium falciparum W2; assay type: functional, organism-based
Procedure, shortened: (§3)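 In vitro antimalarial screen using the parasite lactate dehydrogenase (pLDH) assay, adapted from Makler et al. and run in 96-well microplates. Two P. falciparum clones were tested: W-2 (chloroquine-resistant) and D-6 (chloroquine-sensitive). Chloroquine and artemisinin served as positive controls and DMSO as the vehicle (negative) control. IC50 values were reported.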

Plasmodium falciparum [10] = experiment: Antimalarial activity against chloroquine-sensitive Plasmodium falciparum D6; assay type: functional, organism-based; procedure, shortened: as §3
Candida albicans [11] = experiment: Antifungal activity against Candida albicans B311; assay type: functional
[12] = target: Intercellular adhesion molecule (ICAM-1), Integrin alpha-L/beta-2 (Homo sapiens) (UniProt P20701+P05362+P05107); experiment: Inhibition of LFA1/ICAM1-mediated aggregation of TPA-stimulated human HL60 cells pretreated 10 mins before TPA challenge measured after 16 hrs of PMA addition by microscopy; assay type: cell-based; details: HL-60
Procedure, shortened: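 HL-60 cells at 1 × 10^6 cells/mL preincubated 10 min with sample, then PMA 10 ng/mL added; plates kept in CO2 incubator and aggregation scored microscopically 16 h after PMA; MIC reported; cytochalasin B, anti-LFA-1 and anti-ICAM-1 antibodies as positive controls.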

[13] = Specific index, ratio of IC50 for human HL60 cells to MIC for LFA1/ICAM1 mediated aggregation in TPA-stimulated human HL60 cells; assay type: functional, HL-60
Procedure, shortened: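 Ratio of XTT IC50 in HL-60 cells (4 h XTT-PMS read after the aggregation assay) to the microscopic aggregation MIC of PMA (10 ng/mL)-stimulated HL-60 cells scored 16 h after PMA.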

[14] = target: Intercellular adhesion molecule (ICAM-1), Integrin alpha-L/beta-2 (Homo sapiens, UniProt P05107+P05362+P20701); experiment: Inhibition of LFA1/ICAM1-mediated CFSE-labeled TPA-stimulated human HL60 cell adhesion to ICAM1 expressing human HeLa cells after 45 mins by fluorescence analysis; assay type: cell-based
Chain of Intercellular adhesion molecule (ICAM-1), Integrin alpha-L/beta-2 (P20701 whole entry): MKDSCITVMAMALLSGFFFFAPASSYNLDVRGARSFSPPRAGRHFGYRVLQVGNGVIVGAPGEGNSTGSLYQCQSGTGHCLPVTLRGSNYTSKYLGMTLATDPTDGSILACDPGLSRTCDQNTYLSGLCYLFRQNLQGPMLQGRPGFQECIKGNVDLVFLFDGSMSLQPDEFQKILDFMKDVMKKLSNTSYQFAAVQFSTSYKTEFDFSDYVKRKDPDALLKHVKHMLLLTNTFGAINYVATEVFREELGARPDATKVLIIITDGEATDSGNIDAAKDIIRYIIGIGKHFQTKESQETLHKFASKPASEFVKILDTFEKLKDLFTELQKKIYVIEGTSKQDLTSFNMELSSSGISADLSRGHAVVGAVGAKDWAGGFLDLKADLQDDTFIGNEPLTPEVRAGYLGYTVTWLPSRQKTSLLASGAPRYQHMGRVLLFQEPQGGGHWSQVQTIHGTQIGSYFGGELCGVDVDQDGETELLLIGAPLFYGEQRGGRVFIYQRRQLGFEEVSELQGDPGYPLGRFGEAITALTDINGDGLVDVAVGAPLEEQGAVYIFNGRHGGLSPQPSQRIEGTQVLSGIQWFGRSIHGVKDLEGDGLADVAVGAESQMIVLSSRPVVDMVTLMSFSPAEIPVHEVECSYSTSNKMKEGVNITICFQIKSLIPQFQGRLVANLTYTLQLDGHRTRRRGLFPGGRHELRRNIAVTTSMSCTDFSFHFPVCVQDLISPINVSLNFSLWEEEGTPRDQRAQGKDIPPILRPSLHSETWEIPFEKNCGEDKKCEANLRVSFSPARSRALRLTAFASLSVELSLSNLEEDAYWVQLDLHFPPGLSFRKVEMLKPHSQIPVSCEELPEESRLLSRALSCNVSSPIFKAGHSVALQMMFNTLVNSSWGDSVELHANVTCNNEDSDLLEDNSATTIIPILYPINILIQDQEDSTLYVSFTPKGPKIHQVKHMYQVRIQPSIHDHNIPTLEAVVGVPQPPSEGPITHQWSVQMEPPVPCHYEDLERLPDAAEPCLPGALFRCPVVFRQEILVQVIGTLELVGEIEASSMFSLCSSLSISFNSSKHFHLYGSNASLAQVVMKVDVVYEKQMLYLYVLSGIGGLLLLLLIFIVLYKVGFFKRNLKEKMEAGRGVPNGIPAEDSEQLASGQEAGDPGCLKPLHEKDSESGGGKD
Chain of Intercellular adhesion molecule (ICAM-1), Integrin alpha-L/beta-2 (P05362 whole entry): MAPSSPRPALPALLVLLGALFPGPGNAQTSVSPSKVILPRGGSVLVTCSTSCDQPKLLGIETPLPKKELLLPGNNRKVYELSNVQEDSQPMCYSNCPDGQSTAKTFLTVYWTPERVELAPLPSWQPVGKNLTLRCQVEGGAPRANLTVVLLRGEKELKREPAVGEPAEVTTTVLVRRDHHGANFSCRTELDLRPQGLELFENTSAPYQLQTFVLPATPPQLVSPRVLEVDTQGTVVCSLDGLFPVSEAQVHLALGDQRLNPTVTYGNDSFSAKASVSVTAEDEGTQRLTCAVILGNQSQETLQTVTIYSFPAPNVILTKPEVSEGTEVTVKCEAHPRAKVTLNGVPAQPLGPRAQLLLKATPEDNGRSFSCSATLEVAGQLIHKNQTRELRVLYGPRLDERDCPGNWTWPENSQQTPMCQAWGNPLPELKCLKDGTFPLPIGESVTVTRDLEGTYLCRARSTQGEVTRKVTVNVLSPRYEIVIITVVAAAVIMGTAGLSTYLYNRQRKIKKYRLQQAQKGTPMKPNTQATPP
Chain of Intercellular adhesion molecule (ICAM-1), Integrin alpha-L/beta-2 (P05107 whole entry): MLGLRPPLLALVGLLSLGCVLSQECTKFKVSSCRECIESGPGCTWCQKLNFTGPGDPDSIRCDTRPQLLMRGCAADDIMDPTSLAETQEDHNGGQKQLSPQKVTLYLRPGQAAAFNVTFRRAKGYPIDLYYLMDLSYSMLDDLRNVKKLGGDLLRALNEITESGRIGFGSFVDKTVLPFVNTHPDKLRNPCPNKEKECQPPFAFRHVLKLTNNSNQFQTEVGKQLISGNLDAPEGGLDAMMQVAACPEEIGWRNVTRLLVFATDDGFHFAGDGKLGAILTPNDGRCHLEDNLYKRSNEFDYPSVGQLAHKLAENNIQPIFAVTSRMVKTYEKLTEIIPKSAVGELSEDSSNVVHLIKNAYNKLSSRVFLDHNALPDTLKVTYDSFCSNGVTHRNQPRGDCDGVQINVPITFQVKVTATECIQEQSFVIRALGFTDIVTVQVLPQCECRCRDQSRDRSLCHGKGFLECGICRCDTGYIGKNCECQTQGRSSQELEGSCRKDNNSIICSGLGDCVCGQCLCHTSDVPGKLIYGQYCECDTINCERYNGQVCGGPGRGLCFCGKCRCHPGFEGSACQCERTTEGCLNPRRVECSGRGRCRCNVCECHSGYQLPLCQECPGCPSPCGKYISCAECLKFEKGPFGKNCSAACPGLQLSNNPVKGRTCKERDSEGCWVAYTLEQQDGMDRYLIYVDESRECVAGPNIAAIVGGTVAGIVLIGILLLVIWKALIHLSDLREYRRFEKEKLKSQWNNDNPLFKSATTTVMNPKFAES
Procedure, shortened: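 CFSE-labelled HL-60 cells plus sample added onto confluent ICAM-1-expressing HeLa monolayers with PMA 50 ng/mL; 45 min at 37 °C in CO2 incubator; nonadherent cells washed off, remainder lysed in 1% Triton X-100; fluorescence at ex 496/em 519 nm; anti-ICAM-1 antibody and cytochalasin B positive controls.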

[15] = Specific index, ratio of IC50 for human HL60 cells to IC50 for LFA1/ICAM1-mediated CFSE-labeled TPA-stimulated human HL60 cell adhesion to ICAM1 expressing human HeLa cells
Procedure, shortened: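 Index = HL-60 XTT IC50 / adhesion IC50. XTT: HL-60 at 1 × 10^6 cells/mL, sample 10 min, then PMA 10 ng/mL for 16 h; then XTT 1 mg/mL with 25 µM PMS for 4 h at 37 °C, A450 (ref 630). Adhesion: CFSE-labeled HL-60 on confluent HeLa monolayers, PMA 50 ng/mL, 45 min at 37 °C; nonadherent cells washed off, remainder lysed in 1% Triton X-100, fluorescence ex 496/em 519 nm.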

HL-60 = experiment: Cytotoxicity against human HL60 cells after 16 hrs by XTT/PMS assay; details: HL-60, 16 h
Cryptococcus neoformans [16] = experiment: Antifungal activity against Cryptococcus neoformans ATCC 90113; assay type: functional
[17] = Homo sapiens, BT-549, read-out: IC50
[18] = Homo sapiens, KB, read-out: IC50
[19] = Cryptococcus neoformans, ATCC 90113, 48 h, read-out: IC50
[20] = Staphylococcus aureus, ATCC 6535, 48 h
[21] = Staphylococcus aureus, ATCC 6535, 48 h, read-out: IC50
[22] = Staphylococcus aureus, ATCC 33591, 48 h
[23] = Staphylococcus aureus, ATCC 33591, 48 h, read-out: IC50
[24] = Cryptococcus neoformans, ATCC 90113, 48 h

Structure (SMILES)	IC50 (Plasmodium falciparum [1]) [µg/mL]	selectivity ratio [2]	IC50 (Plasmodium falciparum [3]) [µg/mL]	selectivity ratio [4]	IC50 (SK-MEL) [µg/mL]	IC50 (BT-549; [17]) [µg/mL]	IC50 (SK-OV-3) [µg/mL]	IC50 (Candida albicans [5]) [µg/mL]	MIC (Candida albicans [5]) [µg/mL]	IC50 (KB; [18]) [µg/mL]	IC50 (Cryptococcus neoformans [6]; [19]) [µg/mL]	MIC [12] [µg/mL]	IC50 (HL-60) [µg/mL]	also measured
COc1ccc2c(OC)c3c4c(ccnc4c2c1)C(=O)C(=O)N3C [HADRANTHINE A]	0.12 (≈ 0.372 µM)	> 40	0.12 (≈ 0.372 µM)	> 40	> 10	> 10	> 10	4.5 (≈ 14 µM)	20 (≈ 62.1 µM)	–	–	–	–	IC50 (KB; kb): Not Active; IC50 (Cryptococcus neoformans [6]): Not Active; MIC (Cryptococcus neoformans [6]): inactive; IC50 (Staphylococcus aureus [7]): Not Active; MIC (Staphylococcus aureus [7]): inactive; IC50 (Staphylococcus aureus [8]): Not Active; MIC (Staphylococcus aureus [8]): inactive
COc1c2c3c(ccnc3c3ccccc13)C(=O)C(=O)N2C	0.28 (≈ 0.958 µM)	> 17	0.55 (≈ 1.88 µM)	> 8.7	2 (≈ 6.84 µM)	> 10	5 (≈ 17.1 µM)	9 (≈ 30.8 µM)	50 (≈ 171 µM)	> 10	50 (≈ 171 µM)	–	–	IC50 (Staphylococcus aureus [7]): Not Active; MIC (Staphylococcus aureus [7]): inactive; IC50 (Staphylococcus aureus [8]): Not Active; MIC (Staphylococcus aureus [8]): inactive
CO[C@H]1/C=C/O[C@@]2(C)Oc3c(C)c(O)c4c(O)c(c(/C=N/N5CCN(C)CC5)c(O)c4c3C2=O)NC(=O)/C(C)=C\C=C\[C@H](C)[C@H](O)[C@@H](C)[C@@H](O)[C@@H](C)[C@H](OC(C)=O)[C@@H]1C [RIFAMPIN]	–	–	–	–	–	–	–	–	–	–	–	–	–	MIC (Staphylococcus aureus [7]; [20]): 0.02 µg/mL (≈ 0.0243 µM); IC50 (Staphylococcus aureus [7]; [21]): 0.01 µg/mL (≈ 0.0122 µM); MIC (Staphylococcus aureus [8]; [22]): 0.312 µg/mL (≈ 0.38 µM); IC50 (Staphylococcus aureus [8]; [23]): 0.0025 µg/mL (≈ 0.00304 µM)
C[C@@H]1CC[C@H]2[C@@H](C)C(=O)O[C@@H]3O[C@@]4(C)CC[C@@H]1[C@]32OO4 [ARTEMISININ]	0.0044 (≈ 0.0156 µM)	> 1080	0.005 (≈ 0.0177 µM)	> 952	–	–	–	–	–	–	–	–	–	IC50 (Plasmodium falciparum [9]): 0.0005 µg/mL (≈ 0.00177 µM); IC50 (Plasmodium falciparum [10]): 0.0018 µg/mL (≈ 0.00638 µM)
O=c1[nH]cc(F)c(=O)[nH]1 [FLUOROURACIL]	–	–	–	–	6.3 (≈ 48.4 µM)	–	> 10	–	–	> 10	–	–	–	IC50 (BT-549; bt-549): Not Active
O=C1c2ccccc2-c2nccc3ccnc1c23 [SAMPANGINE]	0.068 (≈ 0.293 µM)	> 70	0.42 (≈ 1.81 µM)	> 11	0.37 (≈ 1.59 µM)	6.4 (≈ 27.6 µM)	4.1 (≈ 17.7 µM)	0.15 (≈ 0.646 µM)	0.39 (≈ 1.68 µM)	5.3 (≈ 22.8 µM)	0.15 (≈ 0.646 µM)	< 0.15	2 (≈ 8.61 µM)	MIC (Cryptococcus neoformans [6]; [24]): 0.78 µg/mL (≈ 3.36 µM); IC50 (Staphylococcus aureus [7]; [21]): 5.5 µg/mL (≈ 23.7 µM); MIC (Staphylococcus aureus [8]; [22]): 12.5 µg/mL (≈ 53.8 µM); IC50 (Staphylococcus aureus [8]; [23]): 9 µg/mL (≈ 38.8 µM); MIC (Candida albicans [11]): 1.56 µg/mL (≈ 6.72 µM); Ratio [13]: >13.3; IC50 [14]: > 43100 nM; Ratio IC50 [15]: <0.2
COc1cnc2c3c(nccc13)C(=O)c1ccccc1-2	0.095 (≈ 0.362 µM)	> 50	0.28 (≈ 1.07 µM)	> 17	> 10	–	> 10	3 (≈ 11.4 µM)	20 (≈ 76.3 µM)	–	0.65 (≈ 2.48 µM)	12.5 (≈ 47.7 µM)	7.2 (≈ 27.5 µM)	IC50 (KB; kb): Not Active; IC50 (BT-549; bt-549): Not Active; MIC (Cryptococcus neoformans [6]; [24]): 3.12 µg/mL (≈ 11.9 µM); MIC (Staphylococcus aureus [7]; [20]): 25 µg/mL (≈ 95.3 µM); IC50 (Staphylococcus aureus [7]; [21]): 15 µg/mL (≈ 57.2 µM); IC50 (Staphylococcus aureus [8]; [23]): 20 µg/mL (≈ 76.3 µM); MIC (Cryptococcus neoformans [16]): 0.78 µg/mL (≈ 2.97 µM); Ratio [13]: 0.6
COc1cccc2c1C(=O)c1c(O)c3c(c(O)c1C2=O)C[C@@](O)(C(=O)CO)C[C@@H]3O[C@H]1C[C@H](N)[C@H](O)[C@H](C)O1 [DOXORUBICIN]	–	–	–	–	< 1.1	< 1.1	< 1.1	–	–	< 1.1	–	–	–	–
C=C1[C@@H](C)[C@H]2[C@H](Cc3ccccc3)NC(=O)[C@]23OC(=O)/C=C/[C@H](O)CCC[C@@H](C)C/C=C/[C@H]3[C@@H]1O [CYTOCHALASIN B]	–	–	–	–	–	–	–	–	–	–	–	0.39 (≈ 0.813 µM)	> 30	Ratio [13]: 76.9; IC50 [14]: 521 nM; Ratio IC50 [15]: >120
C[C@@H]1[C@H](O)[C@@H](C)/C=C/C=C/C=C/C=C/C=C/C=C/C=C/[C@H](O[C@@H]2O[C@H](C)[C@@H](O)[C@H](N)[C@@H]2O)C[C@@H]2O[C@](O)(C[C@@H](O)C[C@@H](O)[C@H](O)CC[C@@H](O)C[C@@H](O)CC(=O)O[C@H]1C)C[C@H](O)[C@H]2C(=O)O [AMPHOTERICIN B]	–	–	–	–	–	–	–	0.011 (≈ 0.0119 µM)	0.02 (≈ 0.0216 µM)	–	0.045 (≈ 0.0487 µM)	–	–	MIC (Cryptococcus neoformans [6]; [24]): 0.156 µg/mL (≈ 0.169 µM); IC50 (Staphylococcus aureus [7]): Not Active; MIC (Staphylococcus aureus [7]): inactive; IC50 (Staphylococcus aureus [8]): Not Active; MIC (Staphylococcus aureus [8]): inactive
COc1c2c3c(ccnc3c3ccccc13)C(=O)C(=O)N2 [HADRANTHINE B]	–	–	–	–	3 (≈ 10.8 µM)	6.6 (≈ 23.7 µM)	3.6 (≈ 12.9 µM)	–	–	6.4 (≈ 23 µM)	–	4.2 (≈ 15.1 µM)	> 12.5	Ratio IC50 [13]: 3
